29 compounds from ChEMBL document CHEMBL1759885, “Syntheses of 1,2,3-triazolyl salicylamides with inhibitory activity on lipopolysaccharide-induced nitric oxide production” (Bioorg Med Chem Lett, 2011) can be followed below.

A word on the IC50: it is the point on the concentration scale where inhibition reaches its midpoint. A low value points to greater potency. Broadly, the inhibition is the share of the control response that was lost under treatment.

Data set [1] concerns RAW264.7. In words: Inhibition of LPS-induced nitric oxide production in mouse RAW264.7 cells after 20 hrs by Griess reaction. In kind it is functional, cell-based. To be noted: for IC50: RAW264.7, 20 h. Put shortly: (§1)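 RAW 264.7 cells plated at 5 × 10⁵ cells/mL, grown 24 h, then given LPS (1 µg/mL) plus compound (DMSO vehicle, final ≤0.1%) for 20 h. Supernatant nitrite measured with Griess reagent (1% sulfanilamide in 5% H₃PO₄, 0.1% N-(1-naphthyl)ethylenediamine) at 540 nm against a NaNO₂ standard curve. %inhibition = [1 − sample NO/vehicle-control NO] × 100. IC50 by nonlinear regression.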
(In general: Nitrite, measured by Griess reagent, commonly stands in for NO production.)

Data set [2] deals with RAW264.7. Briefly: Inhibition of LPS-induced nitric oxide production in mouse RAW264.7 cells at 20 uM after 20 hrs by Griess reaction. In kind it is functional. Conditions: RAW264.7, 20 h. Put shortly: as §1
Data set [3] has as its system RAW264.7. In words: Inhibition of LPS-induced iNOS protein expression in mouse RAW264.7 cells at 15 uM after 16 hrs by Western blot. Type of data set: functional, cell-based. Put shortly:
(§2)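 RAW 264.7 cells stimulated with LPS (1 µg/mL) with or without several compound concentrations. Total RNA collected at 4 h and analysed for iNOS mRNA by RT-PCR. Protein collected at 16 h and analysed for iNOS by western blot, with β-actin as reference.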
For orientation: A western blot detects proteins with antibodies after separation by electrophoresis.

Data set [4] has as its system RAW264.7. In words: Inhibition of LPS-induced iNOS mRNA expression in mouse RAW264.7 cells after 4 hrs by RT-PCR. Type of data set: functional, cell-based. Put shortly:
as §2

Data set [5] deals with RAW264.7. Briefly: Inhibition of LPS-induced iNOS protein expression in mouse RAW264.7 cells after 16 hrs by Western blot. In kind it is functional, cell-based. The essentials: as §2
Data set [6] relates to RAW264.7. Briefly: Inhibition of LPS-induced iNOS mRNA expression in mouse RAW264.7 cells at 15 uM after 4 hrs by RT-PCR. Type of data set: functional, cell-based. The essentials: as §2
For data set [7], the system named is RAW264.7. Briefly: Cytotoxicity against mouse RAW264.7 cells assessed as cell viability upto 15 uM after 24 hrs by MTT assay. In kind it is cell-based. Conditions: raw264.7, 24 h. Put shortly: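 RAW 264.7 macrophages exposed to compound for 24 h, and viability then read by MTT assay.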
A general note: Tetrazolium assays rely on reduction of a dye to a coloured formazan, in cell work by metabolically active cells.

Each structure is given as a SMILES string. Activity calls are given as the source filed them. The calls are words filed in the database; no cut-off is given here.

Regarding `CCCNC(=O)c1cc(-n2cc(-c3ccccc3)nn2)ccc1O`, in the data set on RAW264.7 [1], the IC50 was above 20 µM. The same compound came in with an inhibition at 20 µM with RAW264.7 [2] of 28.6%.

As to `CNC(=N)NCCC[C@H](N)C(=O)O` [TILARGININE], the IC50 in the data set on RAW264.7 [1] is 19.9 µM.

Turning to `CC(C)CCc1cn(-c2ccc(C(=O)N3CCCCC3)c(O)c2)nn1`, the IC50 with RAW264.7 [1] was above 20 µM. In the data set with RAW264.7 [2], this compound displayed an inhibition at 20 µM of 1.9%.

`CCCNC(=O)c1ccc(-n2cc(-c3cc(C(F)(F)F)cc(C(F)(F)F)c3)nn2)cc1O` came in with an IC50 in the data set with RAW264.7 [1] above 20 µM. In the data set with RAW264.7 [2], this compound yielded an inhibition at 20 µM of 0%.

`CCCNC(=O)c1ccc(-n2cc(-c3cccc(Cl)c3)nn2)cc1O` gave a concentration for half-maximal inhibition (IC50) in the data set with RAW264.7 [1] above 20 µM. The compound further had an inhibition at 20 µM in the data set on RAW264.7 [2] of 0%.

`O=C(c1ccc(-n2cc(-c3cc(C(F)(F)F)cc(C(F)(F)F)c3)nn2)cc1O)N1CCCCC1` returned an IC50 in the data set on RAW264.7 [1] above 20 µM. Also, 20 µM produced 0% inhibition in the data set with RAW264.7 [2].

On to `CCCCCc1ccc(-c2cn(-c3ccc(C(=O)N4CCCCC4)c(O)c3)nn2)cc1`, for which the IC50 with RAW264.7 [1] is above 20 µM. Also, testing at 20 µM in the data set on RAW264.7 [2] gave an inhibition of 0%.

The compound `O=C(c1cc(-n2cc(-c3cc(F)cc(F)c3)nn2)ccc1O)N1CCCCC1` had an IC50 in the data set on RAW264.7 [1] above 20 µM. Further, in the data set with RAW264.7 [2], the inhibition at 20 µM was 9.1%.

In turn, `O=C(c1ccc(-n2cc(-c3ccccc3)nn2)cc1O)N1CCCCC1` had a half-maximal inhibitory concentration (IC50) in the data set on RAW264.7 [1] above 20 µM. This compound also yielded an inhibition at 20 µM in the data set on RAW264.7 [2] of 0%.

Turning to `CCCCCCc1cn(-c2ccc(C(=O)N3CCCCC3)c(O)c2)nn1`, the IC50 in the data set with RAW264.7 [1] was above 20 µM. For the same compound, the inhibition at 20 µM in the data set on RAW264.7 [2] was 8.3%.

In the data set on RAW264.7 [1], `CCCNC(=O)c1cc(-n2cc(-c3cccc(Cl)c3)nn2)ccc1O` registered an IC50 above 20 µM. The inhibition at 20 µM with RAW264.7 [2] worked out at 33.8%.

For the compound `CCCNC(=O)c1cc(-n2cc(-c3cc(F)cc(F)c3)nn2)ccc1O`, the IC50 with RAW264.7 [1] is above 20 µM. For the same compound, the inhibition at 20 µM with RAW264.7 [2] worked out at 0%.

In the data set with RAW264.7 [1], `CCCCCCc1cn(-c2ccc(O)c(C(=O)NCCC)c2)nn1` yielded an IC50 of 19.7 µM. In the data set on RAW264.7 [2], at 20 µM the inhibition was 57.9%.

Consider `CCCCCc1ccc(-c2cn(-c3ccc(O)c(C(=O)NCCC)c3)nn2)cc1`, for which, in the data set with RAW264.7 [1], the IC50 is above 20 µM. Moreover, in the data set with RAW264.7 [2], at 20 µM the inhibition was 0%.

Take `CCCNC(=O)c1cc(-n2cc(-c3cc(C(F)(F)F)cc(C(F)(F)F)c3)nn2)ccc1O`: in the data set on RAW264.7 [1], the half-maximal inhibitory concentration (IC50) was above 20 µM. Besides, the inhibition at 20 µM in the data set on RAW264.7 [2] is 1.8%.

`CCCNC(=O)c1cc(-n2cc(CCC(C)C)nn2)ccc1O`: in the data set on RAW264.7 [1], the IC50 is above 20 µM. For the same compound, in the data set on RAW264.7 [2], the inhibition at 20 µM came to 22.6%.

In the case of `O=C(c1cc(-n2cc(-c3cc(C(F)(F)F)cc(C(F)(F)F)c3)nn2)ccc1O)N1CCCCC1`, the figures for the Activity entry in the data set with RAW264.7 [1] and in the data set on RAW264.7 [7] were “Dose-dependent effect” and “Non-toxic”, respectively. For the same compound, in the data set with RAW264.7 [1], inhibition was half-maximal at 12.8 µM (IC50). The inhibition entry in the data set on RAW264.7 [3] and in the data set with RAW264.7 [6] was “Active” in each case. Besides, the inhibition result in the data set on RAW264.7 [4] and in the data set on RAW264.7 [5] was “Dose-dependent effect” each time. Besides, in the data set on RAW264.7 [2], the inhibition at 20 µM was determined as 94.1%.

As to `CCCNC(=O)c1ccc(-n2cc(-c3ccccc3)nn2)cc1O`, in the data set with RAW264.7 [1], the IC50 is above 20 µM. In the data set with RAW264.7 [2], this compound yielded an inhibition at 20 µM of 1.1%.

`CCCNC(=O)c1ccc(-n2cc(CCC(C)C)nn2)cc1O` had an IC50 in the data set on RAW264.7 [1] above 20 µM. At 20 µM the inhibition in the data set on RAW264.7 [2] was 7.3%.

In turn, `CCCCCCc1cn(-c2ccc(C(=O)NCCC)c(O)c2)nn1` gave an IC50 in the data set on RAW264.7 [1] above 20 µM. The compound further returned an inhibition at 20 µM with RAW264.7 [2] of 11%.

The compound `CCCCCc1ccc(-c2cn(-c3ccc(O)c(C(=O)N4CCCCC4)c3)nn2)cc1` registered a half-inhibitory concentration (IC50) with RAW264.7 [1] above 20 µM. The same compound came in with an inhibition at 20 µM in the data set on RAW264.7 [2] of 18.4%.

Regarding `CCCNC(=O)c1ccc(-n2cc(-c3cc(F)cc(F)c3)nn2)cc1O`, in the data set with RAW264.7 [1], the half-maximal inhibitory concentration (IC50) is above 20 µM. The same compound had an inhibition at 20 µM with RAW264.7 [2] of 0%.

On to `CC(C)CCc1cn(-c2ccc(O)c(C(=O)N3CCCCC3)c2)nn1`, for which, in the data set with RAW264.7 [1], the IC50 is above 20 µM. Moreover, 20 µM produced 0.9% inhibition in the data set on RAW264.7 [2].

For the compound `CCCCCc1ccc(-c2cn(-c3ccc(C(=O)NCCC)c(O)c3)nn2)cc1`, the half-inhibitory concentration (IC50) with RAW264.7 [1] was above 20 µM. In addition, the inhibition at 20 µM in the data set on RAW264.7 [2] came to 0%.

In the data set on RAW264.7 [1], `O=C(c1cc(-n2cc(-c3ccccc3)nn2)ccc1O)N1CCCCC1` gave a 50% inhibitory concentration (IC50) above 20 µM. Also, 20 µM produced 11.8% inhibition in the data set with RAW264.7 [2].

For the compound `O=C(c1ccc(-n2cc(-c3cccc(Cl)c3)nn2)cc1O)N1CCCCC1`, the IC50 in the data set on RAW264.7 [1] was above 20 µM. For the same compound, the inhibition at 20 µM in the data set on RAW264.7 [2] turned out to be 0%.

Take `O=C(c1ccc(-n2cc(-c3cc(F)cc(F)c3)nn2)cc1O)N1CCCCC1`: the 50% inhibitory concentration (IC50) in the data set with RAW264.7 [1] is above 20 µM. Further, in the data set on RAW264.7 [2], the inhibition at 20 µM was found to be 0%.

Turning to `O=C(c1cc(-n2cc(-c3cccc(Cl)c3)nn2)ccc1O)N1CCCCC1`, in the data set on RAW264.7 [1], the IC50 is above 20 µM. In the data set on RAW264.7 [2], this compound showed an inhibition at 20 µM of 35.4%.

For `CCCCCCc1cn(-c2ccc(O)c(C(=O)N3CCCCC3)c2)nn1`, the 50% inhibitory concentration (IC50) in the data set with RAW264.7 [1] was above 20 µM. Also, 20 µM produced 4.2% inhibition with RAW264.7 [2].
